# Measurements taken from ChEMBL document CHEMBL2311305, “Antiproliferative potency of novel benzofuran-2-carboxamides on tumour cell lines: cell death mechanisms and determination of crystal structure” (Eur J Med Chem, 2013).
# Calls of active or inactive are those of the source. The rule behind the calls is not given here.
# How the values were obtained:
# SK-BR-3 [1] = test: Induction of cell cycle arrest in human SKBR3 cells assessed as S phase cells at 10 uM after 24 hrs by PI-staining based flow cytometric analysis (reference value: 26.2 +/- 2.3%); type: functional
# SK-BR-3 [2] = test: Induction of cell cycle arrest in human SKBR3 cells assessed as G1 phase cells at 5 uM after 48 hrs by PI-staining based flow cytometric analysis (reference value: 53.3 +/- 1.5%); type: functional
# SK-BR-3 [3] = test: Induction of apoptosis in human SKBR3 cells assessed as caspase3 activation at 5 uM after 24 to 48 hrs by caspase protease assay; type: functional, cell-based
# How it was run: (§1)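 Compound at 5 µM on SK-BR-3 and 10 µM on SW620. Cells harvested after 24 and 48 h, washed in PBS, lysed 10 min on ice, centrifuged. Lysate diluted to 3 mg/mL protein and mixed with DTT-containing reaction buffer and caspase-3, -8 or -9 substrate. Incubated 90 min at 37 °C in the dark. Absorbance read at 405 nm, duplicates, compared with untreated control.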
# SK-BR-3 [4] = test: Induction of cell cycle arrest in human SKBR3 cells assessed as subG1 phase cells at 5 uM after 24 hrs by PI-staining based flow cytometric analysis (reference value: 25.1 +/- 0.4%); type: functional
# SK-BR-3 [5] = test: Induction of cell cycle arrest in human SKBR3 cells assessed as S phase cells at 10 uM after 48 hrs by PI-staining based flow cytometric analysis (reference value: 35.2 +/- 1.8%); type: functional
# MCF7 = test: Cytotoxicity against human MCF7 cells after 72 hrs by MTT assay; type: functional, cell-based; conditions: Homo sapiens, MCF7, 72 h
# How it was run: (§2)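 Cells seeded at 3000-6000 per well on day 0, according to cell line doubling time. Compound added in five 10-fold dilutions, 72-h incubation, then MTT colorimetric read-out. Absorbances converted to percentage growth by NCI formulae. IC50 obtained by linear regression between the concentrations bracketing PG 50; ">100" assigned when no concentration reaches it. Quadruplicate points, three independent experiments.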
# SK-BR-3 [6] = test: Induction of apoptosis in human SKBR3 cells assessed as caspase9 activation at 5 uM after 24 to 48 hrs by caspase protease assay; type: functional, cell-based; how it was run: as §1
# SW-620 = test: Cytotoxicity against human SW620 cells after 72 hrs by MTT assay; type: functional, cell-based; conditions: Homo sapiens, SW-620, 72 h; how it was run: as §2
# SK-BR-3 [7] = test: Induction of cell cycle arrest in human SKBR3 cells assessed as subG1 phase cells at 5 uM after 48 hrs by PI-staining based flow cytometric analysis (reference value: 27.5 +/- 0.2%); type: functional
# SK-BR-3 [8] = test: Induction of cell cycle arrest in human SKBR3 cells assessed as G1 phase cells at 10 uM after 48 hrs by PI-staining based flow cytometric analysis (reference value: 53.3 +/- 1.5%); type: functional
# SK-BR-3 [9] = test: Induction of cell cycle arrest in human SKBR3 cells assessed as subG1 phase cells at 10 uM after 48 hrs by PI-staining based flow cytometric analysis (reference value: 27.5 +/- 0.2%); type: functional
# SK-BR-3 [10] = test: Cytotoxicity against human SKBR3 cells after 72 hrs by MTT assay; type: functional, cell-based; conditions: SK-BR-3, 72 h; how it was run: as §2
# SK-BR-3 [11] = test: Induction of cell cycle arrest in human SKBR3 cells assessed as G2/M phase cells at 10 uM after 48 hrs by PI-staining based flow cytometric analysis (reference value: 11.6 +/- 0.3%); type: functional
# SK-BR-3 [12] = test: Induction of apoptosis in human SKBR3 cells assessed as caspase8 activation at 5 uM after 24 to 48 hrs by caspase protease assay; type: functional, cell-based; how it was run: as §1
# MIA PaCa-2 = test: Cytotoxicity against human MIAPaCa2 cells after 72 hrs by MTT assay; type: functional, cell-based; conditions: Homo sapiens, MIA PaCa-2, 72 h; how it was run: as §2
# SK-BR-3 [13] = test: Induction of cell cycle arrest in human SKBR3 cells assessed as G2/M phase cells at 5 uM after 48 hrs by PI-staining based flow cytometric analysis (reference value: 11.6 +/- 0.3%); type: functional
# SK-BR-3 [14] = test: Induction of cell cycle arrest in human SKBR3 cells assessed as G1 phase cells at 10 uM after 24 hrs by PI-staining based flow cytometric analysis (reference value: 40.1 +/- 0.7%); type: functional
# SK-BR-3 [15] = test: Induction of cell cycle arrest in human SKBR3 cells assessed as G2/M phase cells at 10 uM after 24 hrs by PI-staining based flow cytometric analysis (reference value: 33.7 +/- 0.3%); type: functional
# SK-BR-3 [16] = test: Induction of cell cycle arrest in human SKBR3 cells assessed as S phase cells at 5 uM after 24 hrs by PI-staining based flow cytometric analysis (reference value: 26.2 +/- 2.3%); type: functional
# WI-38 = test: Cytotoxicity against human WI38 cells after 72 hrs by MTT assay; type: cell-based; conditions: Homo sapiens, WI-38, 72 h; how it was run: as §2
# SK-BR-3 [17] = test: Induction of cell cycle arrest in human SKBR3 cells assessed as S phase cells at 5 uM after 48 hrs by PI-staining based flow cytometric analysis (reference value: 35.2 +/- 1.8%); type: functional
# SK-BR-3 [18] = test: Induction of cell cycle arrest in human SKBR3 cells assessed as G1 phase cells at 5 uM after 24 hrs by PI-staining based flow cytometric analysis (reference value: 40.1 +/- 0.7%); type: functional
# SK-BR-3 [19] = test: Induction of cell cycle arrest in human SKBR3 cells assessed as subG1 phase cells at 10 uM after 24 hrs by PI-staining based flow cytometric analysis (reference value: 25.1 +/- 0.4%); type: functional
# SK-BR-3 [20] = test: Induction of cell cycle arrest in human SKBR3 cells assessed as G2/M phase cells at 5 uM after 24 hrs by PI-staining based flow cytometric analysis (reference value: 33.7 +/- 0.3%); type: functional
# HeLa = test: Cytotoxicity against human HeLa cells after 72 hrs by MTT assay; type: functional, cell-based; conditions: Homo sapiens, HeLa, 72 h; how it was run: as §2
smiles,measurement,setting,value
Cl.O=C(Nc1nc2ccc(C3=NCCN3)cc2[nH]1)c1cc2ccccc2o1,Activity,SK-BR-3 [1],23.6%
same,Activity,SK-BR-3 [2],21.8%
same,Activity,SK-BR-3 [3],Active
same,Activity,SK-BR-3 [4],33.1%
same,Activity,SK-BR-3 [5],31.3%
same,IC50,MCF7,7 µM
same,Activity,SK-BR-3 [6],Active
same,IC50,SW-620,74.9 µM
same,Activity,SK-BR-3 [7],38.1%
same,Activity,SK-BR-3 [8],52.8%
same,Activity,SK-BR-3 [9],36.3%
same,IC50,SK-BR-3 [10],3.83 µM
same,Activity,SK-BR-3 [11],15.9%
same,Activity,SK-BR-3 [12],Active
same,IC50,MIA PaCa-2,91.2 µM
same,Activity,SK-BR-3 [13],9.7%
same,Activity,SK-BR-3 [14],70%
same,Activity,SK-BR-3 [15],6.4%
same,Activity,SK-BR-3 [16],31.5%
same,IC50,WI-38,> 100 µM
same,Activity,SK-BR-3 [17],68.5%
same,Activity,SK-BR-3 [18],58.5%
same,Activity,SK-BR-3 [19],31.5%
same,Activity,SK-BR-3 [20],10%
same,IC50,HeLa,68.5 µM
